Data: ChEMBL document CHEMBL3244241, “Synthesis of cephalotaxine esters and correlation of their structures with antitumor activity” (J Med Chem, 1977)
Activity calls are given as the source filed them. The rule behind the calls is not given here.

Experiments:
P388 [1] = experiment: Antitumor activity against mouse P388 cells allografted in DBA/2 mouse assessed as disease cure at 365 mg/kg/day, ip for 9 days compound administered through water+alcohol vehicle measured after 30 days; type: functional, organism-based
How it was run: (§1)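 P388 lymphocytic leukemia in DBA/2 mice; one intraperitoneal injection per day for 9 days. […] Injection vehicles were water + alcohol, saline + Tween 80, or aqueous 0.5% citric acid. Some tests were duplicated, and 30-day cures were recorded.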

L1210 = experiment: Antitumor activity against mouse L1210 cells allografted in DBA/2 mouse at 25 to 200 mg/kg; type: functional, organism-based
P388 [2] = experiment: Antitumor activity against mouse P388 cells allografted in DBA/2 mouse assessed as host survival at 20 mg/kg/day, ip for 9 days compound administered through water+alcohol vehicle relative to control; type: functional; details: route intraperitoneal
How it was run: (§2)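 P388 lymphocytic leukemia in DBA/2 mice. Dosing was one intraperitoneal injection per day for 9 days in the vehicle stated. […] Duplicate tests were run for some doses.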

Mus musculus [3] = experiment: Toxicity in DBA/2 mouse allografted with mouse P388 cells assessed as change in body weight at 20 mg/kg/day, ip for 9 days compound administered through water+alcohol vehicle; type: organism-based; parameters: route intraperitoneal; details: in vivo, 216 h
How it was run: (§3)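 DBA/2 mice bearing P388 lymphocytic leukemia received one intraperitoneal injection per day for 9 days, given in the vehicle named for each test (water/alcohol-based, saline or saline + Tween 80). Toxicity was noted during dosing alongside survival scoring (T/C, treated versus control mean survival time).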

Mus musculus [4] = experiment: Toxicity in DBA/2 mouse allografted with mouse P388 cells assessed as change in body weight at 80 mg/kg/day, ip for 9 days compound administered through water+alcohol vehicle; type: organism-based; parameters: route intraperitoneal; details: in vivo, 216 h; how it was run: as §3
P388 [5] = experiment: Antitumor activity against mouse P388 cells allografted in DBA/2 mouse assessed as host survival at 80 mg/kg/day, ip for 9 days compound administered through water+alcohol vehicle relative to control; type: functional; details: route intraperitoneal; how it was run: as §2
P388 [6] = experiment: Antitumor activity against mouse P388 cells allografted in DBA/2 mouse assessed as host survival at 40 mg/kg/day, ip for 9 days compound administered through water+alcohol vehicle relative to control; type: functional; details: route intraperitoneal; how it was run: as §2
Mus musculus [7] = experiment: Toxicity in DBA/2 mouse allografted with mouse P388 cells assessed as change in body weight at 40 mg/kg/day, ip for 9 days compound administered through water+alcohol vehicle; type: organism-based; parameters: route intraperitoneal; details: in vivo, 216 h; how it was run: as §3
Mus musculus [8] = experiment: Toxicity in DBA/2 mouse allografted with mouse P388 cells at 480 mg/kg/day, ip for 9 days; type: organism-based; parameters: route intraperitoneal; details: in vivo, 216 h; how it was run: as §3
P388 [9] = experiment: Antitumor activity against mouse P388 cells allografted in DBA/2 mouse assessed as host survival at 9 mg/kg/day, ip for 9 days compound administered through water+alcohol vehicle relative to control; type: functional; details: route intraperitoneal; how it was run: as §2
Mus musculus [10] = experiment: Toxicity in DBA/2 mouse allografted with mouse P388 cells assessed as change in body weight at 4 mg/kg/day, ip for 9 days compound administered through saline vehicle; type: organism-based; parameters: route intraperitoneal; details: in vivo, 216 h
P388 [11] = experiment: Antitumor activity against mouse P388 cells allografted in DBA/2 mouse assessed as host survival at 4 mg/kg/day, ip for 9 days compound administered through saline vehicle relative to control; type: functional; details: route intraperitoneal; how it was run: as §2
Mus musculus [12] = experiment: Toxicity in DBA/2 mouse allografted with mouse P388 cells assessed as change in body weight at 9 mg/kg/day, ip for 9 days compound administered through water+alcohol vehicle; type: organism-based; parameters: route intraperitoneal; details: in vivo, 216 h
P388 [13] = experiment: Antitumor activity against mouse P388 cells allografted in DBA/2 mouse assessed as host survival at 13 mg/kg/day, ip for 9 days compound administered through water+alcohol vehicle relative to control; type: functional; details: route intraperitoneal; how it was run: as §2
P388 [14] = experiment: Antitumor activity against mouse P388 cells allografted in DBA/2 mouse assessed as host survival at 8.8 mg/kg/day, ip for 9 days compound administered through water+alcohol vehicle relative to control; type: functional; details: route intraperitoneal; how it was run: as §2
Mus musculus [15] = experiment: Toxicity in DBA/2 mouse allografted with mouse P388 cells assessed as change in body weight at 13 mg/kg/day, ip for 9 days compound administered through water+alcohol vehicle; type: organism-based; parameters: route intraperitoneal; details: in vivo, 216 h; how it was run: as §3
P388 [16] = experiment: Antitumor activity against mouse P388 cells allografted in DBA/2 mouse assessed as host survival at 320 mg/kg/day, ip for 9 days compound administered through water+alcohol vehicle relative to control; type: functional; details: route intraperitoneal; how it was run: as §2
P388 [17] = experiment: Antitumor activity against mouse P388 cells allografted in DBA/2 mouse assessed as host survival at 160 mg/kg/day, ip for 9 days compound administered through water+alcohol vehicle relative to control; type: functional; details: route intraperitoneal; how it was run: as §2
Mus musculus [18] = experiment: Toxicity in DBA/2 mouse allografted with mouse P388 cells assessed as change in body weight at 160 mg/kg/day, ip for 9 days compound administered through water+alcohol vehicle; type: organism-based; parameters: route intraperitoneal; details: in vivo, 216 h; how it was run: as §3
Mus musculus [19] = experiment: Toxicity in DBA/2 mouse allografted with mouse P388 cells assessed as change in body weight at 320 mg/kg/day, ip for 9 days compound administered through water+alcohol vehicle; type: organism-based; parameters: route intraperitoneal; details: in vivo, 216 h; how it was run: as §3
P388 [20] = experiment: Antitumor activity against mouse P388 cells allografted in DBA/2 mouse assessed as host survival at 20 mg/kg/day, ip for 9 days compound administered through 0.5% citric acid vehicle; type: functional, organism-based; how it was run: as §1
Mus musculus [21] = experiment: Toxicity in DBA/2 mouse allografted with mouse P388 cells assessed as change in body weight at 8.8 mg/kg/day, ip for 9 days compound administered through water+alcohol vehicle; type: organism-based; parameters: route intraperitoneal; details: in vivo, 216 h; how it was run: as §3
P388 [22] = experiment: Antitumor activity against mouse P388 cells allografted in DBA/2 mouse assessed as host survival at 240 mg/kg/day, ip for 9 days compound administered through water+alcohol vehicle relative to control; type: functional; details: route intraperitoneal; how it was run: as §2
Mus musculus [23] = experiment: Toxicity in DBA/2 mouse allografted with mouse P388 cells assessed as change in body weight at 365 mg/kg/day, ip for 9 days compound administered through water+alcohol vehicle; type: organism-based; parameters: route intraperitoneal; details: in vivo, 216 h; how it was run: as §3
Mus musculus [24] = experiment: Toxicity in DBA/2 mouse allografted with mouse P388 cells assessed as change in body weight at 240 mg/kg/day, ip for 9 days compound administered through water+alcohol vehicle; type: organism-based; parameters: route intraperitoneal; details: in vivo, 216 h; how it was run: as §3
P388 [25] = experiment: Antitumor activity against mouse P388 cells allografted in DBA/2 mouse assessed as host survival at 365 mg/kg/day, ip for 9 days compound administered through water+alcohol vehicle relative to control; type: functional; details: route intraperitoneal; how it was run: as §2
Mus musculus [26] = experiment: Toxicity in DBA/2 mouse allografted with mouse P388 cells at 400 mg/kg/day, ip for 9 days; type: organism-based; parameters: route intraperitoneal; details: in vivo, 216 h; how it was run: as §3
P388 [27] = experiment: Antitumor activity against mouse P388 cells allografted in DBA/2 mouse assessed as host survival at 20 mg/kg/day, ip for 9 days compound administered through water+acetone vehicle relative to control; type: functional; details: route intraperitoneal; how it was run: as §2
Mus musculus [28] = experiment: Toxicity in DBA/2 mouse allografted with mouse P388 cells assessed as change in body weight at 20 mg/kg/day, ip for 9 days compound administered through water+acetone vehicle; type: organism-based; parameters: route intraperitoneal; details: in vivo, 216 h; how it was run: as §3
Mus musculus [29] = experiment: Toxicity in DBA/2 mouse allografted with mouse P388 cells assessed as change in body weight at 20 mg/kg/day, ip for 9 days compound administered through saline+Tween 80 vehicle; type: organism-based; parameters: route intraperitoneal; details: in vivo, 216 h; how it was run: as §3
P388 [30] = experiment: Antitumor activity against mouse P388 cells allografted in DBA/2 mouse assessed as host survival at 20 mg/kg/day, ip for 9 days compound administered through saline+Tween 80 vehicle relative to control; type: functional; details: route intraperitoneal; how it was run: as §2

C=C(CC(=O)OC)C(=O)O[C@@H]1C(OC)=C[C@]23CCCN2CCc2cc4c(cc2[C@H]13)OCO4 [listing 1 of 2 here]
Activity (P388 [1]): Active | Activity (L1210): inactive

C/C=C/C=C/C(=O)O[C@@H]1C(OC)=C[C@]23CCCN2CCc2cc4c(cc2[C@H]13)OCO4
T/C (P388 [2]): 130% | Activity (Mus musculus [3]): 0.9 g | Activity (Mus musculus [4]): 0.9 g | T/C (P388 [5]): 150% | T/C (P388 [6]): 125% | Activity (Mus musculus [7]): -1.8 g

C=C(CC(=O)OC)C(=O)O[C@@H]1C(OC)=C[C@]23CCCN2CCc2cc4c(cc2[C@H]13)OCO4 (single isomer, unassigned)
Activity (Mus musculus [8]): Toxic

COC(=O)C[C@@](O)(CCC(C)C)C(=O)O[C@@H]1C(OC)=C[C@]23CCCN2CCc2cc4c(cc2[C@H]13)OCO4
T/C (P388 [9]): 131% | Activity (Mus musculus [10]): 0.5 g | T/C (P388 [11]): 150% | Activity (Mus musculus [12]): -2.2 g

COC1=C[C@]23CCCN2CCc2cc4c(cc2[C@@H]3[C@@H]1OC(=O)OCC(Cl)(Cl)Cl)OCO4
T/C (P388 [13]): 138% | T/C (P388 [14]): 170% | T/C (P388 [2]): 128% | Activity (Mus musculus [15]): -0.5 g | T/C (P388 [16]): 172% | T/C (P388 [17]): 155% | Activity (Mus musculus [18]): -0.9 g | Activity (Mus musculus [3]): -2.7 g | Activity (Mus musculus [4]): -1.3 g | Activity (Mus musculus [19]): -1 g | T/C (P388 [5]): 160% | T/C (P388 [6]): 140% | Activity (P388 [20]): inactive | Activity (Mus musculus [7]): -0.4 g | Activity (Mus musculus [21]): -0.3 g

C=C(CC(=O)OC)C(=O)O[C@@H]1C(OC)=C[C@]23CCCN2CCc2cc4c(cc2[C@H]13)OCO4 [listing 2 of 2 here]
T/C (P388 [17]): 167% | Activity (Mus musculus [18]): -1.1 g | T/C (P388 [22]): 169% | Activity (Mus musculus [4]): -0.1 g | Activity (Mus musculus [23]): -3 g | Activity (Mus musculus [24]): -1.4 g | T/C (P388 [25]): 198% | T/C (P388 [5]): 173% | T/C (P388 [6]): 135% | Activity (Mus musculus [26]): Toxic | Activity (Mus musculus [7]): -1.3 g

COC(=O)/C(=C/C(=O)O[C@@H]1C(OC)=C[C@]23CCCN2CCc2cc4c(cc2[C@H]13)OCO4)CCC(C)C
T/C (P388 [27]): 131% | Activity (Mus musculus [28]): 0.9 g

CCOC(=O)C(=O)O[C@@H]1C(OC)=C[C@]23CCCN2CCc2cc4c(cc2[C@H]13)OCO4
T/C (P388 [13]): 154% | T/C (P388 [2]): 135% | Activity (Mus musculus [15]): -0.8 g | Activity (Mus musculus [3]): -0.2 g | Activity (Mus musculus [29]): -0.1 g | T/C (P388 [30]): 129% | Activity (P388 [20]): inactive
